Source: PubChem BioAssay
Most compounds without a hit are left out; they make up all but 3.2% or so of the library.
BAP1 block: blocks human BAP1 ubiquitin-AMC hydrolysis. Q92560. recombinant BAP1, Ub-AMC hydrolysis fluorescence kinetic; active compounds read low. activity remaining (% of control), % at 20 µM. hit rate 0.48% among 72,000;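 active = activity remaining at or below 50% of control, provided the compound also passes the data quality filters; inactive = the rest, including low values that fail the filters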;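 also: 100% = DMSO wells rate and 0% = substrate alone blank rate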
Target sequence (Q92560 whole entry, looked up): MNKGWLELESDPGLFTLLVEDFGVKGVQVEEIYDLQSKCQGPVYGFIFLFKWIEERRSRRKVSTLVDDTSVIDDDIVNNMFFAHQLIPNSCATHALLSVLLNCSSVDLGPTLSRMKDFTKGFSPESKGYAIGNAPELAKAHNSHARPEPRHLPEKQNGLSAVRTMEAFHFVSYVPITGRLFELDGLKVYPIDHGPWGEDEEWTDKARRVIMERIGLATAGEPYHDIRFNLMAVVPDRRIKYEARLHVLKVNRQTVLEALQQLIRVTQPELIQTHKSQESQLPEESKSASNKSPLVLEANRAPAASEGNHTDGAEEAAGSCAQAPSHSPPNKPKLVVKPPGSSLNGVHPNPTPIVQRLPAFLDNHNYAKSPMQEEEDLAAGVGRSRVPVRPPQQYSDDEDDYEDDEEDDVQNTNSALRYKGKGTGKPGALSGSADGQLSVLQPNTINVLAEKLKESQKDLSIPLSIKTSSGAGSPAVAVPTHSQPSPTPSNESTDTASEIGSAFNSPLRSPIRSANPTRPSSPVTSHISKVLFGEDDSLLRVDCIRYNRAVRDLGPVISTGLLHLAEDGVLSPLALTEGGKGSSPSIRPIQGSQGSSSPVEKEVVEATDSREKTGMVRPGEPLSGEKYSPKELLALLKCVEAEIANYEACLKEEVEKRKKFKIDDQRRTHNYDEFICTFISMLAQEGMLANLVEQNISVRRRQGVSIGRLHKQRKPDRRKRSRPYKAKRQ
JNK3 blocker: blocks human JNK3 kinase activity; hit rate 0.61% among 60,000; inhibition, % at 8 µM; purified JNK3 kinase activity, HTS; AID 746; in the data active = inhibition above about 17%;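 also: 0% = DMSO and 100% = reference inhibitor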
SF-1 act: SF-1 (human) activation | Q13285 | CHO-K1 Gal4-SF-1 LBD luciferase reporter; % increase over DMSO SF-1-specific signal | activation, % at 10 µM | hit rate 1.9% among 65,000;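 active = activation above the mean activation of all tested compounds plus 3 SD, cut at about 50% in these data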
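Assay system: CHO-K1 cells co-transfected with Gal4 DBD–human SF-1 LBD, 5xGal4 luciferase reporter / Input: 4,000 cells per well / Incubation: 20 h compound exposure at 37 °C after 1 h cell settling / Detection: SteadyLite luciferase luminescence / Control set: DMSO negative control and −SF1 background wells / Replication: one test per compound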
E coli RNAP: blocks E. coli RNA polymerase transcription; fluorescence transcription assay; inhibition, %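 (tested at 10 µM)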; hit rate 0.2% among 62,000; AID 559; in the data active = inhibition above about 20%;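 also: 0% = enzyme without compound and 100% = no enzyme blank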
RORA act: activates the human nuclear receptor RORA. CHO-K1 Gal4-RORA LBD luciferase reporter, luminescence; percent increase over mock-subtracted basal signal. activation, % at 10 µM. hit rate 1.5% among 65,000;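 active = activation above the mean of all tested compounds plus 3 SD, cut at about 49% in these data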;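 also: 0% = DMSO-treated RORA cells and 100% = added signal equal to DMSO minus mock-transfected cells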
Active calls of the source: *; nt = no result given.

SMILES | BAP1 block | JNK3 blocker | SF-1 act | E coli RNAP | RORA act
CCOc1ccc2nnnn2n1 | 98 | -4 | -4 | 12 | 4
O=C(Nc1nc2c(s1)CCCC2)c1cc2n(n1)C(C(F)(F)F)CC(C1CC1)N2 (stereo not drawn) | 90 | -2 | 56* | nt | 118*
CCCCN1CCc2c([nH]c3ccc(C)cc23)C1=O | 59 | -6 | 51* | 3 | 51*
O=C(CCCCCn1c(SCC(=O)c2ccccc2)nc2ccccc2c1=O)NCc1ccco1 | nt | 28* | 1 | 4 | 5
COc1ccc(N(CC(=O)N2CCCCC2)S(=O)(=O)c2ccccc2)c(OC)c1 | 110 | 3 | -8 | 8 | -25
O=C(CSc1nnc2sc3ccccc3n12)NCc1ccco1 | 99 | -1 | -5 | 4 | -1
CCOc1ccccc1NC(=O)COc1cccc(-n2cnnn2)c1 | 114 | 23* | -15 | 2 | -8
CCOc1cccc(C(=O)Nc2ccc(Cl)cn2)c1 | 262 | nt | nt | nt | nt
Cn1c(C(=O)N2CCc3ccccc3C2)cc2oc3ccccc3c21 | 78 | -1 | 57* | -1 | 22
CCCc1cc(C(=O)Nc2ccccc2SC)no1 | 104 | -3 | 56* | 3 | 1
CCC(=O)N1c2cc(C)ccc2C(=C2SC(C(=O)OC)=C(C(=O)OC)S2)C(=S)C1(C)C | 64 | nt | nt | nt | nt
c1ccc(CNc2ncnc3c2ncn3C2CCCCO2)cc1 (stereo not drawn) | nt | nt | 60* | 8 | 68*
O=P(O)(c1ccc(Cl)cc1)c1ccc(Cl)cc1 | 99 | -5 | -30 | -6 | -7
CCNc1nc(N2CCCCC2)nc(-n2nnc(C(=O)OCC)c2C)n1 | 98 | 6 | 11 | 12 | -8
O=c1c2c3c(sc2nc2n1CCCS2)CCCC3 | 127 | 0 | 71* | 7 | 39
CCOC(=O)c1ccc(Oc2cc(C)nc(SC)n2)cc1 | 100 | -1 | 31 | -3 | 57*
COc1ccc(NC(=O)C2CC(c3cc(OC)c(OC)c(OC)c3)=NO2)cc1OC (stereo not drawn) | 115 | 3 | 5 | 5 | 4
CCOc1ccc2nc(N3CCOCC3)nc(C)c2c1 | 145 | 3 | 47 | 4 | 51*
COc1cccc(C2=N/C(=C\N(C)C)C(=O)O2)c1 | 71 | 1 | 26 | 3 | 71*
O=C(O)c1ccccc1C(=O)Nc1ccccc1 | 73 | -1 | -18 | 17 | -8
Cc1cc(SCCC(=O)O)nc2ccccc12 | 133 | 7 | 7 | 10 | -11
COc1ccc(NC(=O)c2ccccc2NC(=O)c2ccc(C)cc2)cc1 | 119 | nt | nt | nt | nt
COc1cccc(C(=O)OCn2nnc3ccccc3c2=O)c1 | 102 | nt | -3 | -13 | -20
COC(=O)c1cccc(Cn2nnc3ccccc3c2=O)c1 | 125 | 17* | -8 | -4 | -8
Cn1cccc1C(=O)OCc1cc(Cl)cc2c1OCOC2 | 106 | 5 | 60* | -1 | 24
SMILES | BAP1 block | JNK3 blocker | SF-1 act | E coli RNAP | RORA act
COc1ccc(C(=O)Nc2ccc3c(c2)nc2n3CCSC2)cc1 | 100 | -7 | 57* | 6 | 26
COc1ccc(/C=N/n2c(N)nc3ccccc32)cc1OC | 101 | 48* | 12 | 5 | 22
Cn1c(SCc2ccc(C#N)cc2)nnc1-c1cccc(Cl)c1 | 94 | 3 | 6 | 11 | -3
O=C(O)CCSc1ccc2ccccc2n1 | 111 | 28* | -6 | 1 | -9
CCOC(=O)C1=C(C)OC(N)=C(C#N)C1c1cc2c(cc1Br)OCO2 (stereo not drawn) | 86 | 0 | -6 | 9 | 2
N#Cc1c(N2CCCC2)nc(N)c2c(N)nc(N3CCCC3)cc12 | 166 | -7 | 50* | 10 | 28
COc1ccc(-c2cn3c(C)c(C(=O)NC(C)(C)C)sc3n2)cc1 | 102 | -2 | 48 | -2 | 56*
Clc1ccc(-c2nnc(N3CCCC3)nn2)cc1 | nt | nt | 41 | 6 | 55*
Cc1nc2ccc(Cl)cc2nc(C)/c1=N\O | 90 | -7 | 52* | 5 | 35
O=C(Nc1ccc2c(c1)nc1n2CCSC1)c1ccccc1 | 100 | -1 | 19 | 7 | -25
CC(C)CC1NC(=O)N(CC(=O)c2ccc3c(c2)OCCO3)C1=O (stereo not drawn) | 100 | nt | 84* | 10 | 57*
O=C1NC(Nc2ccccn2)(C(F)(F)F)C(=O)N1c1ccc(F)cc1 (stereo not drawn) | 83 | 3 | 7 | 6 | -8
Cc1cccn2cc(-c3ccc(F)cc3)nc12 | 92 | 4 | 30 | -11 | 30
Cc1ccc(-c2nnc(-c3ccc(Br)cc3)o2)o1 | nt | -6 | 75* | 17 | 25
Cc1ccc(C(C(=O)NC(C)(C)C)N(CC2CCCO2)C(=O)Cn2nnc(-c3ccc(C)o3)n2)cc1 (stereo not drawn) | 92 | -6 | -16 | 7 | -4
Cn1c(Cn2cnc(Cl)c2Cl)nc2ccccc21 | 105 | -6 | -13 | 13 | -3
CCN(CC)S(=O)(=O)c1ccc(Nc2cc(C)nc3ncnn23)cc1 | 99 | -1 | -11 | 4 | -25
NC(=O)c1oc2ccccc2c1NC(=O)c1ccc(F)cc1 | 95 | 26* | 6 | 9 | -10
O=C1CCCC2=C1C(c1ccccc1)C1=C(CCCC1=O)O2 | 98 | -6 | -14 | 6 | -4
CCCc1cc(=O)n2[nH]c(-c3ccc(Br)cc3)cc2n1 | 98 | 4 | 112* | 5 | 38
O=C(Nc1cccnc1)c1noc2c1CCCC2 | 97 | -1 | 26 | 3 | 49*
CCOC(=O)c1cc(NC(=O)NCc2ccco2)c(C)nc1C | nt | nt | 13 | 8 | -15
CC(=O)Cc1nsc(Nc2ccc3c(c2)OCCO3)n1 | 108 | nt | 67* | 3 | 122*
Cc1ccccc1C1=NC(c2ccc(F)cc2F)ON1 (stereo not drawn) | 98 | 2 | 33 | 8 | 3
COc1ccc(-c2nc(C3CCCCC3)no2)cc1OC | 105 | -11 | 57* | 5 | 42
SMILES | BAP1 block | JNK3 blocker | SF-1 act | E coli RNAP | RORA act
Cc1ccc(-c2cnc(-c3ccncc3)o2)cc1 | nt | 0 | 65* | -21 | 58*
COc1ccccc1Nc1nc(-c2cccs2)cs1 | 104 | 0 | 33 | 14 | 38
O=C(O)/C=C/c1ccc(O)c(O)c1 | 79 | 7 | -2 | 21* | -18
Cc1nc2cc(Cl)c(Cl)cc2nc1C | 85 | -2 | 64* | 9 | 89*
O=C1CCCc2nn(-c3ccccc3)c(-c3ccncc3)c21 | 101 | 30* | -16 | -2 | -12
O=C(CSc1nnnn1Cc1ccccc1)Nc1ccc2c(c1)OCO2 | 99 | 3 | -24 | 5 | -16
Cc1occc1-c1nnc(SCC(=O)NCc2cccs2)n1CC1CCCO1 (stereo not drawn) | 98 | -4 | -2 | 2 | -2
COc1ccc(-c2nnc(-c3cccs3)o2)cc1OC | 98 | 3 | 42 | -8 | 20
